Measurements published in ChEMBL document CHEMBL1154904 (J Med Chem, 2010).
Values belong to the compound of their own block, whether it stands above or below them.

Tests used:
[1] = in vitro; conditions: human, Caco-2
[2] = in vitro; conditions: human, Caco-2; remark: listed apart in the source
[3] = Oral bioavailability in rat at 10 mg/kg; type: ADME, organism-based; conditions: in vivo
Method in brief: (§1)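 Fasted animals received a single oral dose of 10 mg/kg unless another dose was specified. Half-life was taken from the po profile.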

[4] = Cmax in rat at 30 mg/kg, po; type: ADME, organism-based; design: dose 30 mg/kg, route oral; conditions: in vivo
Method in brief: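 Rats were fasted and given a single oral dose of 30 mg/kg. Cmax was taken from plasma drug concentrations.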

[5] = Cmax in dog at 10 mg/kg, po; type: ADME, organism-based, Canis lupus familiaris; design: dose 10 mg/kg, route oral; conditions: in vivo
Method in brief: (§2)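 Fasted rats or dogs received a single oral dose of 10 mg/kg. Plasma drug levels gave Cmax and oral half-life.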

[6] = Oral bioavailability in dog at 10 mg/kg, po; type: ADME, organism-based, Canis lupus familiaris; conditions: in vivo
Method in brief: as §1

[7] = tested on: Rattus norvegicus; test: Plasma concentration in Sprague-Dawley rat electrical current-induced arterial thrombosis model at 0.3 mg/kg, iv administered 5 mins before electrical stimulation for 20 mins; type: ADME, organism-based; design: dose 0.3 mg/kg, route intravenous; conditions: in vivo
Method in brief: (§3)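 Anesthetized rats with a carotid Doppler flow probe received 10% solutol vehicle or compound (0.03–1.0 mg/kg) by slow left jugular infusion over 20 min at 0.05 mL/min. Electrical stimulation of the carotid began 5 min into the infusion and lasted 5 min. Occlusion was followed for 30 min; plasma drug levels were related to aPTT.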

[8] = tested on: Rattus norvegicus; test: Plasma concentration in Sprague-Dawley rat electrical current-induced arterial thrombosis model at 1 mg/kg, iv administered 5 mins before electrical stimulation for 20 mins; type: ADME, organism-based; design: dose 1 mg/kg, route intravenous; conditions: in vivo
Method in brief: as §3

[9] = Plasma concentration in mongrel dog arterio-venous shunt model of thrombosis at 3 mg/kg, po after 1 hr; type: ADME, organism-based, Canis lupus familiaris; design: dose 3 mg/kg, route oral
Method in brief: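 Adult mongrel dogs of either sex (13.2–14.5 kg) were dosed orally at 3 mg/kg. After a 1 h observation period they were anesthetized with pentobarbital (35 mg/kg iv). Plasma taken at the 1 h time point was assayed for drug concentration and aPTT.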

[10] = Plasma concentration in Sprague-Dawley rat deep vein thrombosis model at 1 mg/kg, iv administered for 45 mins measured after 30 mins post dose; type: ADME, organism-based; design: dose 1 mg/kg, route intravenous
Method in brief: (§4)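 Rats received vehicle (solutol 10% and D5W) or compound by jugular vein infusion over 45 min at 0.04 mL/min, to total cumulative doses of 0.1, 0.3 or 1.0 mg/kg. Thrombus formation in the vena cava began at 30 min of infusion. Blood was drawn from a carotid catheter at the end of the experiment for coagulation times and plasma drug concentration.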

[11] = Plasma concentration in Sprague-Dawley rat deep vein thrombosis model at 0.1 mg/kg, iv administered for 45 mins measured after 30 mins post dose; type: ADME, organism-based; design: dose 0.1 mg/kg, route intravenous
Method in brief: as §4

[12] = Plasma concentration in Sprague-Dawley rat deep vein thrombosis model at 0.3 mg/kg, iv administered for 45 mins measured after 30 mins post dose; type: ADME, organism-based; design: dose 0.3 mg/kg, route intravenous
Method in brief: as §4

[13] = Plasma concentration in Sprague-Dawley rat deep vein thrombosis model at 10 mg/kg, po measured after 70 mins post; type: ADME, organism-based; design: dose 10 mg/kg, route oral
Method in brief: (§5)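 For oral dosing, compound at 10, 30 or 50 mg/kg was solubilized in 0.5% methocel (5 mL/kg) and given by oral dosing tube. Rats were anesthetized 45 min after dosing, followed by the venous thrombus procedure. Blood was sampled at study termination for plasma drug concentration and coagulation times.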

[14] = Plasma concentration in Sprague-Dawley rat deep vein thrombosis model at 30 mg/kg, po measured after 70 mins post; type: ADME, organism-based; design: dose 30 mg/kg, route oral
Method in brief: as §5

[15] = Plasma concentration in Sprague-Dawley rat deep vein thrombosis model at 50 mg/kg, po measured after 70 mins post; type: ADME, organism-based; design: dose 50 mg/kg, route oral
Method in brief: as §5

[16] = Apparent volume of distribution with respect to bioavailability in healthy human at 100 to 500 […]; type: ADME, organism-based; conditions: in vivo, in the assay text read “100 to 500 mg” for “100 to 500 mg/kg”, read-out: Vc/F
Method in brief: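 Double-blind, placebo-controlled single oral solution doses (4–500 mg) in healthy fasted (≥10 h) males: six drug and two placebo subjects per cohort, given with 200 mL water. Venous blood was taken predose and at 0.5–48 h for plasma levels. aPTT was recorded in seconds and as a ratio to individual −1 h baseline.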

[17] = Tmax in healthy human at 4 to 500 mg po; conditions: in vivo
[18] = Cmax in rat at 10 mg/kg, po; type: ADME, organism-based; design: dose 10 mg/kg, route oral; conditions: in vivo
Method in brief: as §2

- Papp A→B [1]: 0.5 ×10⁻⁶ cm/s
- Papp B→A [2]: 1.91 ×10⁻⁶ cm/s
Structure (SMILES): Cc1cnc(NCCc2ccc(F)cc2F)c(=O)n1CC(=O)NCCONC(=N)N

- Papp A→B [1]: 0.55 ×10⁻⁶ cm/s
- Papp B→A [2]: 1.48 ×10⁻⁶ cm/s
Structure (SMILES): Cc1cnc(NCCc2ccc(F)cc2)c(=O)n1CC(=O)NCCONC(=N)N

- Papp A→B [1]: 0.92 ×10⁻⁶ cm/s
- Papp B→A [2]: 1.84 ×10⁻⁶ cm/s
Structure (SMILES): Cc1cnc(NCCc2ccc(F)c(F)c2)c(=O)n1CC(=O)NCCONC(=N)N

- Papp A→B [1]: 0.29 ×10⁻⁶ cm/s
- Papp B→A [2]: 10.3 ×10⁻⁶ cm/s
Structure (SMILES): CCc1ccc(CCNc2ncc(C)n(CC(=O)NCCONC(=N)N)c2=O)cc1

More lines, now with the values behind:

Structure (SMILES): Cc1ccc(CCNc2ncc(C)n(CC(=O)N(C)CCON=C(N)N)c2=O)cc1
- Papp A→B [1]: 0.27 ×10⁻⁶ cm/s
- Papp B→A [2]: 0.6 ×10⁻⁶ cm/s

Structure (SMILES): Cc1cnc(NCC(F)(F)c2ccccc2)c(=O)n1CC(=O)NCCONC(=N)N
- bioavailability [3]: 23%
- Cmax [4]: 3300 nM
- Cmax [5]: 5700 nM
- bioavailability [6]: 103%
- concentration [7]: 120 nM
- concentration [8]: 310 nM
- concentration at 1 h [9]: 870 nM
- concentration at 0.5 h [10]: 800 nM
- concentration at 0.5 h [11]: 310 nM
- concentration at 0.5 h [12]: 540 nM
- concentration at 70 min [13]: 100 nM
- concentration at 70 min [14]: 760 nM
- concentration at 70 min [15]: 730 nM
- Vd/F [16]: 530 L
- Papp A→B [1]: 1.37 ×10⁻⁶ cm/s
- Papp B→A [2]: 6.45 ×10⁻⁶ cm/s
- Tmax [17]: 1.25 h

Structure (SMILES): N#Cc1cnc(NCC(F)(F)c2ccccc2)c(=O)n1CC(=O)NCCON=C(N)N
- Cmax [18]: 200 nM
- bioavailability [3]: 11%
- Cmax [5]: 3300 nM
- bioavailability [6]: 57%
- concentration [7]: 85 nM
- concentration [8]: 380 nM
- concentration at 1 h [9]: 480 nM
- Papp A→B [1]: 0.5 ×10⁻⁶ cm/s
- Papp B→A [2]: 2.26 ×10⁻⁶ cm/s

Structure (SMILES): Cc1cnc(NCCc2cccc3ccccc23)c(=O)n1CC(=O)NCCON=C(N)N
- Papp A→B [1]: 0.32 ×10⁻⁶ cm/s
- Papp B→A [2]: 11.8 ×10⁻⁶ cm/s

Structure (SMILES): Cc1cnc(NCC(c2ccccc2)c2ccccc2)c(=O)n1CC(=O)NCCONC(=N)N
- Papp A→B [1]: 0.14 ×10⁻⁶ cm/s
- Papp B→A [2]: 13 ×10⁻⁶ cm/s

Structure (SMILES): Cc1cnc(NCCc2ccc3c(c2)CCC3)c(=O)n1CC(=O)NCCONC(=N)N
- Papp A→B [1]: 0.67 ×10⁻⁶ cm/s
- Papp B→A [2]: 4.29 ×10⁻⁶ cm/s

Structure (SMILES): N=C(N)NOCCNC(=O)Cn1c(Cl)cnc(NCC(F)(F)c2ccccc2)c1=O
- Cmax [18]: 200 nM
- bioavailability [3]: 9%
- Cmax [5]: 1600 nM
- bioavailability [6]: 60%
- Papp A→B [1]: 0.5 ×10⁻⁶ cm/s
- Papp B→A [2]: 3.04 ×10⁻⁶ cm/s
